Test results: ChEMBL document CHEMBL1649207, “Role of porins in the susceptibility of Mycobacterium smegmatis and Mycobacterium chelonae to aldehyde-based disinfectants and drugs” (2009)
In brackets after ≈: the same amount, converted by molar mass. Activity calls are given as the source filed them. The rule behind the calls is not given here.

Columns and labels:
[1] = system: Mycobacteroides chelonae; assay: Antimicrobial activity against Mycobacterium chelonae ATCC 35752 by resazurine microtiter assay; type: functional
Procedure, shortened: (§1)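 Colorimetric resazurin microtiter MIC assay in 7H9-oleic acid-albumin-dextrose-catalase broth at 30°C, with well-dispersed bacteria. Growth was also checked by visual scanning to confirm the readings. At least three repeats on independent culture batches.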

[2] = system: Mycobacteroides chelonae; assay: Antimicrobial activity against Mycobacterium chelonae ATCC 35752 harboring pZS01 carrying mspA gene by resazurine microtiter assay; type: functional
[3] = system: Mycobacteroides chelonae; assay: Antimicrobial activity against Mycobacterium chelonae 9917 by resazurine microtiter assay; type: functional; procedure, shortened: as §1
[4] = system: Mycobacteroides chelonae; assay: Antimicrobial activity against Mycobacterium chelonae 9917 harboring pZS01 carrying mspA gene by resazurine microtiter assay; type: functional
[5] = system: Mycolicibacterium smegmatis; assay: Antimicrobial activity against Lsr2-deficient Mycobacterium smegmatis str. MC2 155; type: functional, organism-based
[6] = system: Mycolicibacterium smegmatis; assay: Antimicrobial activity against Mycobacterium smegmatis str. MC2 155 harboring embB mutant gene; type: functional, organism-based
[7] = system: Mycolicibacterium smegmatis; assay: Antimicrobial activity against MspA-deficient Mycobacterium smegmatis str. MC2 155; type: functional, organism-based
[8] = system: Mycolicibacterium smegmatis; assay: Antimicrobial activity against Mycobacterium smegmatis str. MC2 155 deficient in production of lipomannan and produces truncated lipoarabinomannan; type: functional, organism-based
[9] = system: Mycolicibacterium smegmatis; assay: Antimicrobial activity against MspA- and MspC-deficient Mycobacterium smegmatis str. MC2 155; type: functional, organism-based
[10] = system: Mycolicibacterium smegmatis; assay: Antimicrobial activity against Mycobacterium smegmatis str. MC2 155 deficient in glycopeptidolipid biosynthesis; type: functional, organism-based
[11] = system: Mycolicibacterium smegmatis; assay: Antimicrobial activity against Mycobacterium smegmatis str. MC2 155 deficient in mycothiol biosynthesis; type: functional, organism-based
[12] = system: Mycolicibacterium smegmatis; assay: Antimicrobial activity against Mycobacterium smegmatis str. MC2 155 deficient in production of polar phosphatidylinositol mannoside; type: functional, organism-based
[13] = system: Mycolicibacterium smegmatis; assay: Antimicrobial activity against Mycobacterium smegmatis str. MC2 155 harboring embA mutant gene; type: functional, organism-based
[14] = system: Mycolicibacterium smegmatis; assay: Antimicrobial activity against Mycobacterium smegmatis str. MC2 155 deficient in production of lipomannan and lipoarabinomannan; type: functional, organism-based
[15] = Mycobacteroides chelonae, 9917, Urine

| Compound | MIC [1] [µg/mL] | MIC ([2]; ATCC 35752, Urine) [µg/mL] | MIC [3] [µg/mL] | MIC [4, 15] [µg/mL] | also measured |
| --- | --- | --- | --- | --- | --- |
| O=C(N[C@H](CO)[C@H](O)c1ccc([N+](=O)[O-])cc1)C(Cl)Cl [CHLORAMPHENICOL] | > 500 | 50 (≈ 155 µM) | > 500 | 50 (≈ 155 µM) |  |
| CC[C@H]1OC(=O)[C@H](C)[C@@H](O[C@H]2C[C@@](C)(OC)[C@@H](O)[C@H](C)O2)[C@H](C)[C@@H](O[C@@H]2O[C@H](C)C[C@H](N(C)C)[C@H]2O)[C@](C)(O)C[C@@H](C)C(=O)[C@H](C)[C@@H](O)[C@]1(C)O [ERYTHROMYCIN] | 20 (≈ 27.3 µM) | 0.25 (≈ 0.341 µM) | 500 (≈ 681 µM) | 1 (≈ 1.36 µM) |  |
| CO[C@H]1/C=C/O[C@@]2(C)Oc3c(C)c(O)c4c(O)c(c(/C=N/N5CCN(C)CC5)c(O)c4c3C2=O)NC(=O)/C(C)=C\C=C\[C@H](C)[C@H](O)[C@@H](C)[C@@H](O)[C@@H](C)[C@H](OC(C)=O)[C@@H]1C [RIFAMPIN] | 25 (≈ 30.4 µM) | 5 (≈ 6.08 µM) | > 500 | 100 (≈ 122 µM) |  |
| CN[C@@H]1[C@H](O[C@H]2[C@H](O[C@H]3[C@H](O)[C@@H](O)[C@H](N=C(N)N)[C@@H](O)[C@@H]3N=C(N)N)O[C@@H](C)[C@]2(O)C=O)O[C@@H](CO)[C@H](O)[C@H]1O [STREPTOMYCIN] | 200 (≈ 344 µM) | 250 (≈ 430 µM) | 10 (≈ 17.2 µM) | 10 (≈ 17.2 µM) |  |
| O=Cc1ccccc1C=O |  |  |  |  | Activity ([2]; Urine): Active; Activity ([4]; Urine): Active |
| CCn1cc(C(=O)O)c(=O)c2cc(F)c(N3CCNCC3)cc21 [NORFLOXACIN] | 5 (≈ 15.7 µM) |  | 5 (≈ 15.7 µM) |  |  |
| CN[C@H](CC(C)C)C(=O)N[C@H]1C(=O)N[C@@H](CC(N)=O)C(=O)N[C@H]2C(=O)N[C@H]3C(=O)N[C@H](C(=O)N[C@H](C(=O)O)c4cc(O)cc(O)c4-c4cc3ccc4O)[C@H](O)c3ccc(c(Cl)c3)Oc3cc2cc(c3O[C@@H]2O[C@H](CO)[C@@H](O)[C@H](O)[C@H]2O[C@H]2C[C@](C)(N)[C@H](O)[C@H](C)O2)Oc2ccc(cc2Cl)[C@H]1O [VANCOMYCIN] | 5 (≈ 3.45 µM) | 5 (≈ 3.45 µM) | > 500 | 25 (≈ 17.3 µM) |  |
| CC1(C)S[C@@H]2[C@H](NC(=O)[C@H](N)c3ccccc3)C(=O)N2[C@H]1C(=O)O [AMPICILLIN] | > 500 |  | > 500 |  |  |
| CC[C@H]1OC(=O)[C@H](C)[C@@H](O[C@H]2C[C@@](C)(OC)[C@@H](O)[C@H](C)O2)[C@H](C)[C@@H](O[C@@H]2O[C@H](C)C[C@H](N(C)C)[C@H]2O)[C@](C)(OC)C[C@@H](C)C(=O)[C@H](C)[C@@H](O)[C@]1(C)O [CLARITHROMYCIN] | 25 (≈ 33.4 µM) | 50 (≈ 66.8 µM) | > 250 | 25 (≈ 33.4 µM) |  |
| CC(=O)NC[C@H]1CN(c2ccc(N3CCOCC3)c(F)c2)C(=O)O1 [LINEZOLID] | 25 (≈ 74.1 µM) | 5 (≈ 14.8 µM) | 100 (≈ 296 µM) | 1 (≈ 2.96 µM) |  |
| NC(=O)c1cnccn1 [PYRAZINAMIDE] | > 500 |  | > 500 |  |  |
| NC[C@H]1O[C@H](O[C@H]2[C@H](O)[C@@H](O[C@H]3O[C@H](CO)[C@@H](O)[C@H](N)[C@H]3O)[C@H](N)C[C@@H]2N)[C@H](O)[C@@H](O)[C@@H]1O [KANAMYCIN] | 50 (≈ 103 µM) |  | 10 (≈ 20.6 µM) |  |  |
| CN[C@@H]1C[C@H](N)[C@@H](O)[C@H](O[C@H]2O[C@H](CO)[C@H](O)[C@@H]3O[C@@]4(O[C@@H]23)O[C@H]([C@H](N)CO)[C@H](O)[C@H](O)[C@H]4O)[C@H]1O [HYGROMYCIN] | > 500 |  | > 500 |  |  |
| CC[C@@H](CO)NCCN[C@@H](CC)CO [ETHAMBUTOL] | > 500 | 25 (≈ 122 µM) | > 500 | 250 (≈ 1220 µM) |  |
| CCc1cc(C(N)=S)ccn1 [ETHIONAMIDE] | > 400 | 50 (≈ 301 µM) | > 400 | 50 (≈ 301 µM) |  |
| CC[C@H]1OC(=O)[C@H](C)[C@@H](O[C@H]2C[C@@](C)(OC)[C@@H](O)[C@H](C)O2)[C@H](C)[C@@H](O[C@@H]2O[C@H](C)C[C@H](N(C)C)[C@H]2O)[C@](C)(O)C[C@@H](C)CN(C)[C@H](C)[C@@H](O)[C@]1(C)O [AZITHROMYCIN] | 500 (≈ 668 µM) | 500 (≈ 668 µM) | 500 (≈ 668 µM) | 500 (≈ 668 µM) |  |
| GENTAMICIN | 7.5 |  | 15 |  | MIC ([2]; Urine): 7.5 µg/mL; MIC ([4]; Urine): 20 µg/mL |
| NNC(=O)c1ccncc1 [ISONIAZID] | > 400 |  | > 400 |  |  |
| NC[C@H]1O[C@H](O[C@H]2[C@H](O)[C@@H](O[C@H]3O[C@H](CO)[C@@H](O)[C@H](N)[C@H]3O)[C@H](N)C[C@@H]2N)[C@H](N)C[C@@H]1O [TOBRAMYCIN] | 25 (≈ 53.5 µM) |  | 25 (≈ 53.5 µM) |  |  |
| O=CCCCC=O |  |  |  |  | Activity [5]: inactive; Activity [6]: Active; Activity [7]: inactive; Activity ([2]; Urine): Active; Activity [8]: Active; Activity [9]: inactive; Activity [10]: inactive; Activity [11]: inactive; Activity [12]: inactive; Activity ([4]; Urine): Active; Activity [13]: Active; Activity [14]: inactive |
| CN(C)[C@@H]1C(O)=C(C(N)=O)C(=O)[C@@]2(O)C(O)=C3C(=O)c4c(O)cccc4[C@@](C)(O)[C@H]3C[C@@H]12 [TETRACYCLINE] | 50 (≈ 113 µM) | 5 (≈ 11.3 µM) | > 500 | 25 (≈ 56.3 µM) |  |
| O=C(O)c1cn(C2CC2)c2cc(N3CCNCC3)c(F)cc2c1=O [CIPROFLOXACIN] | 1.5 (≈ 4.53 µM) | 2.5 (≈ 7.54 µM) | 5 (≈ 15.1 µM) | 1 (≈ 3.02 µM) |  |
